Data from ChEMBL document CHEMBL5058577, “EUbOPEN Chemogenomics Library 2 (Multiplex)” (2022).

Tested on: U2OS
Assay: Multiplex assay against U2OS
Format: toxicity, cell-based
Conditions: human
Method in brief: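 With compound added, live cells were imaged on a CQ1 microscope at 37°C and 5% CO2; staining with Hoechst33342, BioTracker Green Microtubule Cytoskeleton Dye, MitoTracker Red and Annexin V Alexa Fluor 680 had been done at seeding. The CellPathfinder machine-learning gating scheme split cells into Hoechst high-intensity objects or normal cells, normal cells into healthy, pyknosed or fragmented nuclei, and pyknosed cells into mitotic or apoptotic. The tubulin, mitochondrial-mass and membrane-permeability phenotypes are per cents of healthy-nucleus cells.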

[1] = 12 h, 1 µM, compound concentration 1 uM, replicate 1
[2] = 12 h, 1 µM, compound concentration 1 uM, replicate 2
[3] = 12 h, 10 µM, compound concentration 10 uM, replicate 1
[4] = 12 h, 10 µM, compound concentration 10 uM, replicate 2
[5] = 24 h, 1 µM, compound concentration 1 uM, replicate 1
[6] = 24 h, 1 µM, compound concentration 1 uM, replicate 2
[7] = 24 h, 10 µM, compound concentration 10 uM, replicate 1
[8] = 24 h, 10 µM, compound concentration 10 uM, replicate 2
[9] = 48 h, 1 µM, compound concentration 1 uM, replicate 1
[10] = 48 h, 1 µM, compound concentration 1 uM, replicate 2
[11] = 48 h, 10 µM, compound concentration 10 uM, replicate 1
[12] = 48 h, 10 µM, compound concentration 10 uM, replicate 2

CCCCCC(O)/C=C/[C@H]1C(=O)CC(O)C1C/C=C\CCCC(=O)O (stereo partly specified)
Population Apoptotic (%) [1]: 60% | Population Fragmented Nuclei (%) [1]: 28% | Population Healthy Nuclei (%) [1]: 59% | Population Hoechst High Intensity Objects (%) [1]: 1% | Population Membrane Permeable-Phenotype (%) [1]: 5% | Population Mitochondria Different-Phenotype (%) [1]: 4% | Population Mitotic Cells (%) [1]: 40% | Population Normal (%) [1]: 98% | Population Pyknosed Nuclei (%) [1]: 12% | Population Tubulin-Different-Phenotype (%) [1]: 4% | Total Cell Count [1]: 203 | Population Apoptotic (%) [2]: 88% | Population Fragmented Nuclei (%) [2]: 15% | Population Healthy Nuclei (%) [2]: 76% | Population Hoechst High Intensity Objects (%) [2]: 0% | Population Membrane Permeable-Phenotype (%) [2]: 8% | Population Mitochondria Different-Phenotype (%) [2]: 6% | Population Mitotic Cells (%) [2]: 11% | Population Normal (%) [2]: 99% | Population Pyknosed Nuclei (%) [2]: 8% | Population Tubulin-Different-Phenotype (%) [2]: 8% | Total Cell Count [2]: 113 | Population Apoptotic (%) [3]: 71% | Population Fragmented Nuclei (%) [3]: 23% | Population Healthy Nuclei (%) [3]: 69% | Population Hoechst High Intensity Objects (%) [3]: 2% | Population Membrane Permeable-Phenotype (%) [3]: 8% | Population Mitochondria Different-Phenotype (%) [3]: 3% | Population Mitotic Cells (%) [3]: 28% | Population Normal (%) [3]: 97% | Population Pyknosed Nuclei (%) [3]: 7% | Population Tubulin-Different-Phenotype (%) [3]: 5% | Total Cell Count [3]: 190 | Population Apoptotic (%) [4]: 66% | Population Fragmented Nuclei (%) [4]: 16% | Population Healthy Nuclei (%) [4]: 73% | Population Membrane Permeable-Phenotype (%) [4]: 10% | Population Mitochondria Different-Phenotype (%) [4]: 2% | Population Mitotic Cells (%) [4]: 33% | Population Pyknosed Nuclei (%) [4]: 9% | Population Tubulin-Different-Phenotype (%) [4]: 4% | Total Cell Count [4]: 94 | Population Apoptotic (%) [5]: 86% | Population Fragmented Nuclei (%) [5]: 27% | Population Healthy Nuclei (%) [5]: 63% | Population Hoechst High Intensity Objects (%) [5]: 2% | Population Membrane Permeable-Phenotype (%) [5]: 3% | Population Mitochondria Different-Phenotype (%) [5]: 0% | Population Mitotic Cells (%) [5]: 13% | Population Normal (%) [5]: 98% | Population Pyknosed Nuclei (%) [5]: 8% | Population Tubulin-Different-Phenotype (%) [5]: 1% | Total Cell Count [5]: 250 | Population Apoptotic (%) [6]: 90% | Population Fragmented Nuclei (%) [6]: 16% | Population Healthy Nuclei (%) [6]: 74% | Population Hoechst High Intensity Objects (%) [6]: 0% | Population Membrane Permeable-Phenotype (%) [6]: 5% | Population Mitochondria Different-Phenotype (%) [6]: 7% | Population Mitotic Cells (%) [6]: 9% | Population Normal (%) [6]: 99% | Population Tubulin-Different-Phenotype (%) [6]: 4% | Total Cell Count [6]: 131 | Population Apoptotic (%) [7]: 100% | Population Fragmented Nuclei (%) [7]: 23% | Population Healthy Nuclei (%) [7]: 66% | Population Hoechst High Intensity Objects (%) [7]: 1% | Population Membrane Permeable-Phenotype (%) [7]: 6% | Population Mitochondria Different-Phenotype (%) [7]: 4% | Population Mitotic Cells (%) [7]: 0% | Population Normal (%) [7]: 98% | Population Pyknosed Nuclei (%) [7]: 9% | Population Tubulin-Different-Phenotype (%) [7]: 4% | Total Cell Count [7]: 216 | Population Apoptotic (%) [8]: 90% | Population Fragmented Nuclei (%) [8]: 16% | Population Healthy Nuclei (%) [8]: 74% | Population Hoechst High Intensity Objects (%) [8]: 2% | Population Membrane Permeable-Phenotype (%) [8]: 5% | Population Mitochondria Different-Phenotype (%) [8]: 1% | Population Mitotic Cells (%) [8]: 10% | Population Normal (%) [8]: 97% | Population Pyknosed Nuclei (%) [8]: 8% | Population Tubulin-Different-Phenotype (%) [8]: 2% | Total Cell Count [8]: 118 | Population Apoptotic (%) [9]: 89% | Population Fragmented Nuclei (%) [9]: 19% | Population Healthy Nuclei (%) [9]: 71% | Population Hoechst High Intensity Objects (%) [9]: 2% | Population Membrane Permeable-Phenotype (%) [9]: 4% | Population Mitochondria Different-Phenotype (%) [9]: 3% | Population Mitotic Cells (%) [9]: 10% | Population Normal (%) [9]: 97% | Population Pyknosed Nuclei (%) [9]: 8% | Population Tubulin-Different-Phenotype (%) [9]: 2% | Total Cell Count [9]: 334 | Population Apoptotic (%) [10]: 100% | Population Fragmented Nuclei (%) [10]: 13% | Population Healthy Nuclei (%) [10]: 79% | Population Membrane Permeable-Phenotype (%) [10]: 5% | Population Mitochondria Different-Phenotype (%) [10]: 4% | Population Mitotic Cells (%) [10]: 0% | Population Pyknosed Nuclei (%) [10]: 7% | Population Tubulin-Different-Phenotype (%) [10]: 3% | Total Cell Count [10]: 189 | Population Apoptotic (%) [11]: 89% | Population Fragmented Nuclei (%) [11]: 23% | Population Healthy Nuclei (%) [11]: 67% | Population Hoechst High Intensity Objects (%) [11]: 3% | Population Membrane Permeable-Phenotype (%) [11]: 6% | Population Mitochondria Different-Phenotype (%) [11]: 3% | Population Mitotic Cells (%) [11]: 10% | Population Normal (%) [11]: 96% | Population Pyknosed Nuclei (%) [11]: 9% | Population Tubulin-Different-Phenotype (%) [11]: 4% | Total Cell Count [11]: 302 | Population Apoptotic (%) [12]: 100% | Population Fragmented Nuclei (%) [12]: 21% | Population Healthy Nuclei (%) [12]: 70% | Population Hoechst High Intensity Objects (%) [12]: 2% | Population Membrane Permeable-Phenotype (%) [12]: 7% | Population Mitotic Cells (%) [12]: 0% | Population Normal (%) [12]: 97% | Population Pyknosed Nuclei (%) [12]: 7% | Population Tubulin-Different-Phenotype (%) [12]: 3% | Total Cell Count [12]: 161
